Measurements from PMC3417419 (British Journal of Pharmacology, 2012).
Like-named read-outs stand apart in the source and are kept apart here.

Legend:
[1] = test system: GluN2A- and GluN2B-containing NMDA receptors; conditions: cited from earlier work
[2] = target: GluN1/GluN2B NMDA receptors (Rattus norvegicus, UniProt P35439+Q00960); experiment: Two-electrode voltage-clamp; format: cell-based; conditions: for antagonism of glutamate/glycine-evoked responses: TCN 213 10 µM
native NMDA receptors = experiment: Whole-cell NMDA-evoked currents in cultured rat cortical neurones; format: cell-based; conditions: for block of NMDA receptor-mediated currents, subset with greatest ifenprodil block: n= 7 cells
GluN1 subunit = conditions: ref Bettini et al. (2010); cited from earlier work
[3] = target: GluN1/GluN2A NMDA receptors (Rattus norvegicus, UniProt P35439+Q00959); experiment: Two-electrode voltage-clamp; format: cell-based; conditions: for mean dose ratio (r): two-point glycine curves
rat cortical neurones = experiment: NMDA-induced excitotoxicity assay in cortical cultures; format: cell-based; conditions: NMDA 40 µM + glycine […], 1 h, DIV 7–10, assessed at 24 h
Procedure, shortened: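 Cortical neurones from E21 Sprague–Dawley rat embryos, grown in Neurobasal-A with B27, 1% rat serum and glutamine; AraC added at DIV 4. Before the assay, cultures moved to glycine-free non-trophic medium (10% MEM in HEPES salt-glucose medium). […] After 24 h, DAPI-stained pyknotic nuclei counted as percentage of total nuclei.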

[4] = target: GluN1/GluN2A and GluN1/GluN2D NMDA receptors; conditions: ref Chen et al., 2008; cited from earlier work
[5] = test system: GluN1/GluN2B NMDA receptors; conditions: non-competitive antagonist, block 'at most'; no reference given; cited from earlier work
[6] = TCN 213 30 µM, NMDA 50 µM + glycine 3 µM

Chain of GluN1/GluN2A NMDA receptors (Q00959 23-1464, other chains not shown): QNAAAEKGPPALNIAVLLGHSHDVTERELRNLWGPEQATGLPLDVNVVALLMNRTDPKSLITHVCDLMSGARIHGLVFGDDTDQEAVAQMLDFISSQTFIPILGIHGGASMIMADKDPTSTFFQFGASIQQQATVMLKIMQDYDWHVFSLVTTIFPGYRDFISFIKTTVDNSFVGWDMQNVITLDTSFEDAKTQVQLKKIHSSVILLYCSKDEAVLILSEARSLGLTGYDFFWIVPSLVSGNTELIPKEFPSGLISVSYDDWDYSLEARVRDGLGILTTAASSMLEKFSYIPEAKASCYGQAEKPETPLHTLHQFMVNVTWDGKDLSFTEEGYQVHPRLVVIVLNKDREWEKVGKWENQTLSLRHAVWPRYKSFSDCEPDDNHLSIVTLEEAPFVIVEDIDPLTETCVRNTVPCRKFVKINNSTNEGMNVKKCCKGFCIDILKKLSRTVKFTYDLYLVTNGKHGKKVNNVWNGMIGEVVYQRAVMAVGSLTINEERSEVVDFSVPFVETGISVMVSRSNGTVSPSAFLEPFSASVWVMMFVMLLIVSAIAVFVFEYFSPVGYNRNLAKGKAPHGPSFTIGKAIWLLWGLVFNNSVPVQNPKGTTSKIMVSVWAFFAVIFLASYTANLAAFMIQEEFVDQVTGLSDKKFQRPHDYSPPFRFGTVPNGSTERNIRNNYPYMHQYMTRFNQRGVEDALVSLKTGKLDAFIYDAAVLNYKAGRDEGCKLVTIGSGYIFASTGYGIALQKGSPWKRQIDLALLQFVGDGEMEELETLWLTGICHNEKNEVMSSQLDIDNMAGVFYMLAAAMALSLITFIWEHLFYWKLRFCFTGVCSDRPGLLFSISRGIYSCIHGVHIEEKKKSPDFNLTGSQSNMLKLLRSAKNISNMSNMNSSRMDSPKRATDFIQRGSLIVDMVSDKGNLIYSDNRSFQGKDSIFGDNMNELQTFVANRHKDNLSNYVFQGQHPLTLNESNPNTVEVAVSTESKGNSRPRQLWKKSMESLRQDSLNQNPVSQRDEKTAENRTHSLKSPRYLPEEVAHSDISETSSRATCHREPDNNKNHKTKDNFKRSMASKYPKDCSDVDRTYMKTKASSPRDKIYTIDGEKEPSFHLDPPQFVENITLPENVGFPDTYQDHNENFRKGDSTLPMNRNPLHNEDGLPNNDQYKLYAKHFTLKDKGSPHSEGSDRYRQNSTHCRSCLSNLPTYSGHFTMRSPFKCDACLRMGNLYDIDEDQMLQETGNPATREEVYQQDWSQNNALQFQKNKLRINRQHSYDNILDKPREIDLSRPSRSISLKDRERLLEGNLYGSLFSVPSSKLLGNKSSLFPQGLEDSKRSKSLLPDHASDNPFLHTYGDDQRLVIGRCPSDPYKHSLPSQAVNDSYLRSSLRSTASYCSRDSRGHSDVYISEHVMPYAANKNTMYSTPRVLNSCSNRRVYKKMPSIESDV
Chain of GluN1/GluN2B NMDA receptors (Rattus norvegicus, UniProt P35439+Q00960) (Q00960 27-1482, other chains not shown): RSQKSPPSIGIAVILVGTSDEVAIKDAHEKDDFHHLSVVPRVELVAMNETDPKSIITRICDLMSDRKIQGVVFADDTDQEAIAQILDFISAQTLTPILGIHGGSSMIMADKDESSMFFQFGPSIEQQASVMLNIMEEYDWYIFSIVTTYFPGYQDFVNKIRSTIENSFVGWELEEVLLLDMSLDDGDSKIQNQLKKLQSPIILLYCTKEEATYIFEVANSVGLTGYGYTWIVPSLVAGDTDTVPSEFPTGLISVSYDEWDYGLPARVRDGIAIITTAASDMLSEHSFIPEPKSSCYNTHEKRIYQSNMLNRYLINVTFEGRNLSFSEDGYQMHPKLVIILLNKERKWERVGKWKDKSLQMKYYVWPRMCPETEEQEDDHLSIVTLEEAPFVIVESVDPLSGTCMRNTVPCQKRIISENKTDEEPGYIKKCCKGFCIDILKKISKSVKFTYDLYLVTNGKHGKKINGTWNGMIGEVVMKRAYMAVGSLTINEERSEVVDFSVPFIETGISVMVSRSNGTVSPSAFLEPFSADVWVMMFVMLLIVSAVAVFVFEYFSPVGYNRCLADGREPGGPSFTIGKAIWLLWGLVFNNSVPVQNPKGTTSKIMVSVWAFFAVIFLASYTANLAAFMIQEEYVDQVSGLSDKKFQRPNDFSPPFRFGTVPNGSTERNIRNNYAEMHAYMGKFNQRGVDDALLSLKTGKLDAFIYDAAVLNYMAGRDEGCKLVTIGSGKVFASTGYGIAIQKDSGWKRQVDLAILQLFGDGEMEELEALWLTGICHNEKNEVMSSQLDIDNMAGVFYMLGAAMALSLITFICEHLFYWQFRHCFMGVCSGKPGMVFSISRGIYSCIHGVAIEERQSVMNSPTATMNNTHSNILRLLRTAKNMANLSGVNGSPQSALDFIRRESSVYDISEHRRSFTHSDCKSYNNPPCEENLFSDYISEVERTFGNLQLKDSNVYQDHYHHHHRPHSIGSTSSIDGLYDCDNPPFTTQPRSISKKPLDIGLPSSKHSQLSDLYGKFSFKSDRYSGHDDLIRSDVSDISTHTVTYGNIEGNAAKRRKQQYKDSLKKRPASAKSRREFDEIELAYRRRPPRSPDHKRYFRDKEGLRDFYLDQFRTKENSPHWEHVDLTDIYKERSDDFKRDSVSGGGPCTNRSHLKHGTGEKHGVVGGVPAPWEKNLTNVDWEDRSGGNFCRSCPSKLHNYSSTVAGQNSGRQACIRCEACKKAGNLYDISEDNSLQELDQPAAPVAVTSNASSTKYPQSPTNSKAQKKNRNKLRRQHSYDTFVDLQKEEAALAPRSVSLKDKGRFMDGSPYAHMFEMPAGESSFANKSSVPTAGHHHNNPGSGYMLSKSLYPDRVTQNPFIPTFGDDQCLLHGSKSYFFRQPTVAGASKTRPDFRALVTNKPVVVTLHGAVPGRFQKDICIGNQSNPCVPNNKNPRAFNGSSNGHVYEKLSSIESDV

## [N-]=[N+]=Nc1ccc(CC(=O)NC2CC(C(=O)O)Nc3cc(Cl)cc(Cl)c32)cc1 (centres unmarked) [CGP-61594]
[1]; more potent at GluN1/GluN2B, ref Honer et al., 1998
  potency at GluN1/GluN2B compared with GluN1/GluN2A NMDA receptors: 10 fold

## O=C(CSc1nnc(NCc2ccccc2)s1)NCC1CCCCC1 [TCN 213, N-(cyclohexylmethyl)-2-({5-[(phenylmethyl)amino]-1,3,4-thiadiazol-2-yl}thio)acetamide]
[2]
  IC50: > 300000 nM
[2]; 50 µM glycine, three glutamate concentrations
  antagonism of glutamate/glycine-evoked responses: no antagonism
[2]; glycine low (0.1 × EC50)
  antagonism of glutamate/glycine-evoked responses: only modestly antagonized
[2]; [6]
  mean block of NMDA-evoked current: 2 ± 0.5%
[2]; TCN 213 30 µM, glycine 1 and 10 times EC50
  inhibition of currents: negligible inhibition
Native NMDA receptors; TCN 213 10 µM, DIV 7–10, NMDA 50 µM + glycine […], −70 mV
  average inhibition of NMDA receptor-mediated currents: 2 ± 3%
Native NMDA receptors; TCN 213 10 µM, DIV 7–10
  block of NMDA receptor-mediated currents, subset with greatest ifenprodil block: 4 ± 2%
GluN1 subunit
  displacement of the GluN1 ligand MDL 105 519: failed to displace
[3]; 10 µM TCN 213, glutamate 100 µM
  mean dose ratio (r): 5.20 ± 0.79
[3]; 30 µM TCN 213, glutamate 100 µM
  mean dose ratio (r): 17.22 ± 1.69
[3]; 95% confidence interval 0.94–1.31
  Schild plot slope, 'free' fit: 1.13
[3]; Antagonist IC50, [gly]= 0.1 EC50 ([…] glycine) + 100 µM glutamate
  IC50: 550 ± 50 nM
[3]; Antagonist IC50, [gly]= 10 EC50 (15 µM glycine) + 100 µM glutamate
  IC50: 40000 ± 3500 nM
[3]; Antagonist IC50, [gly]= EC50 ([…] glycine) + 100 µM glutamate
  IC50: 3500 ± 50 nM
[3]; TCN 213 10 µM, glutamate 100 µM, glycine 150 nM (0.1 × EC50)
  block of glutamate/glycine-evoked current: Almost complete block
[3]; TCN 213 10 µM, glutamate 100 µM, glycine 15 µM (10 × EC50)
  block of glutamate/glycine-evoked current: substantially less block
[3]; TCN 213 10 µM, glycine 50 µM, glutamate 0.1, 1, 10 × EC50
  dependence of antagonism on glutamate concentration: not dependent on the glutamate concentration
[3]; TCN 213 10 µM, glycine […], read from Figure 2A
  expected block of current for a purely GluN2A-containing population: around 75%
[3]; [6]
  mean block of NMDA-evoked current: 78 ± 4%
[3]; TCN 213 30 µM, NMDA 50 µM + glycine 3 µM, single oocyte
  reduction in amplitude of current response, example trace: approximately 75%
[3]; from IC50 values at glycine = EC50
  selectivity GluN1/GluN2A over GluN1/GluN2B: around 100 fold
[3]; glutamate 100 µM, glycine 50 µM and above
  surmountability of antagonism by increasing glycine: surmountable
[3]; glycine 10 times EC50, extrapolation of Figure 2A
  concentration predicted to block fully the response: around 1 mM

## O=C(O)c1cc(=O)c2c(Cl)cc(Cl)cc2[nH]1 [5,7 DCKA, 5,7 dichlorokynurenic acid]
Rat cortical neurones; 5,7 DCKA 10 µM
  NMDA-induced cell death (pyknotic nuclei) versus NMDA alone: reduced significantly
[2]; read-out: Antagonist IC50
  IC50: 74 ± 10 nM
[2]; read-out: Antagonist IC50, [gly]= 10 EC50
  IC50: 4100 ± 400 nM
[2]; read-out: Antagonist IC50, [gly]= EC50
  IC50: 490 ± 10 nM
[3]; read-out: Antagonist IC50, [gly]= 0.1 EC50 ([…] glycine) + 100 µM glutamate
  IC50: 130 ± 10 nM
[3]; read-out: Antagonist IC50, [gly]= 10 EC50 (15 µM glycine) + 100 µM glutamate
  IC50: 4100 ± 300 nM
[3]; read-out: Antagonist IC50, [gly]= EC50 ([…] glycine) + 100 µM glutamate
  IC50: 420 ± 30 nM
[4]
  KB values at GluN1/GluN2A versus GluN1/GluN2D (Schild analysis): indistinguishable

## CC(C(O)c1ccc(O)cc1)N1CCC(Cc2ccccc2)CC1 (centres unmarked) [ifenprodil]
[5]
  maximal block of current: 75–80%
Rat cortical neurones; ifenprodil 3 µM
  NMDA-induced cell death (pyknotic nuclei) versus NMDA alone: reduced significantly
Native NMDA receptors; ifenprodil 3 µM, 7 DIV pyramidal cell, NMDA 50 µM + glycine […]
  reduction of NMDA + glycine evoked current, example cell: around 75%
Native NMDA receptors; ifenprodil 3 µM, DIV 7–10, NMDA 50 µM + glycine […], −70 mV
  average block of NMDA receptor-mediated currents: 72 ± 2%
Native NMDA receptors; ifenprodil 3 µM, DIV 7–10
  block of NMDA receptor-mediated currents, subset with greatest ifenprodil block: 78 ± 1%

## O=C(Nc1ccccc1)N[C@@H]1C[C@@H](C(=O)O)Nc2cc(Cl)cc(Cl)c21 [L-689 560]
[1]; ref Hess et al., 1996
  selectivity for GluN2A- over GluN2B-containing NMDA receptors: 5 fold
